Data published in ChEMBL document CHEMBL2169846, “Design and synthesis of Pictet-Spengler condensation products that exhibit oncogenic-RAS synthetic lethality and induce non-apoptotic cell death” (Bioorg Med Chem Lett, 2012).
Activity calls are given as the source filed them. The rule behind the calls is not given here.

What was measured:
[1] = system: HT-1080; test: Cytotoxicity against human HT1080 cells after 48 hrs by alamar blue assay; assay type: functional; settings: HT-1080, 48 h, read-out: LC50 (the source's name)
[2] = Cytotoxicity against human BJeH cells expressing wild type RAS after 48 hrs by alamar blue assay; assay type: functional, cell-based; settings: read-out: LC50 (the source's name)
[3] = system: RKO; test: Cytotoxicity against human RKO cells after 48 hrs by alamar blue assay; assay type: functional; settings: read-out: LC50 (the source's name)
[4] = Cytotoxicity against human BJeLR cells expressing RAS G12V mutant after 48 hrs by alamar blue assay; assay type: functional, cell-based; settings: read-out: LC50 (the source's name)
[5] = molecular target: E3 ubiquitin-protein ligase Mdm2 (Homo sapiens) (UniProt Q00987); test: Inhibition of wild type Mdm2 at 20 ug/mL after 2 hrs by cell-based luciferase assay
Sequence of E3 ubiquitin-protein ligase Mdm2 (Homo sapiens) (Q00987 whole entry, looked up): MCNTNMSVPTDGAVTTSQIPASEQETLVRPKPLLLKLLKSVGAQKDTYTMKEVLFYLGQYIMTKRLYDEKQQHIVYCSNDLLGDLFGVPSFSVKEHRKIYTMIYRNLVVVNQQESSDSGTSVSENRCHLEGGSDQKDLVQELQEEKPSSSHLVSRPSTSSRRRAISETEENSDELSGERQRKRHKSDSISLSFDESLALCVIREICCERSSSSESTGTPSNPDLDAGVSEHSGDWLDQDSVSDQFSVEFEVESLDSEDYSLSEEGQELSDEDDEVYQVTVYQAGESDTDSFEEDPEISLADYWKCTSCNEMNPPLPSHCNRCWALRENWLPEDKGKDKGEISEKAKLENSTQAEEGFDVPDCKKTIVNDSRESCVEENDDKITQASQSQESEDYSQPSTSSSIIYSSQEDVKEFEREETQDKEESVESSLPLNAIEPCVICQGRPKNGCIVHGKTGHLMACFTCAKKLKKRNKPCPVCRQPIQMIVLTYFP

[6] = system: U2OS; test: Cytotoxicity against human U2OS cells after 48 hrs by alamar blue assay; assay type: functional; settings: read-out: LC50 (the source's name)
[7] = Cytotoxicity against human HT1299 cells after 48 hrs by alamar blue assay; assay type: functional; settings: HT1299, 48 h, read-out: LC50 (the source's name)
[8] = system: E3 ubiquitin-protein ligase Mdm2 (Homo sapiens), Q00987 [C464A]; test: Inhibition of Mdm2 C464A mutant at 20 ug/mL after 2 hrs by cell-based luciferase assay
Sequence of E3 ubiquitin-protein ligase Mdm2 (Homo sapiens), Q00987 [C464A] (Q00987 whole entry C464A): as the sequence (Q00987 whole entry, looked up) above, with C464A counted along it

[9] = system: BJeLR; test: Induction of reactive oxygen species production in human BJeLR cells expressing RAS G12V mutant after 6 hrs by DCF-based flow cytometric analysis; assay type: functional, cell-based
[10] = system: BJeLR; test: Cytotoxicity against human BJeLR cells expressing RAS G12V mutant at 0.57 uM at 12 hrs by trypan blue staining; assay type: functional, cell-based
Method in brief: (§1)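 Time-course in BJ-TERT/LT/ST/RAS^V12 cells exposed for the designated times to erastin (10 µM), test compound (30 µM) or RSL3 (0.57 µM) to follow onset of death. Data representative of duplicate experiments.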

[11] = system: BJeH; test: Cytotoxicity against human BJeH cells expressing wild type RAS at 568 nM after 24 hrs by trypan blue staining; assay type: functional, cell-based
[12] = system: BJeH; test: Induction of reactive oxygen species production in human BJeH cells expressing wild type RAS after 6 hrs by DCF-based flow cytometric analysis; assay type: functional, cell-based
[13] = system: BJeLR; test: Cytotoxicity against human BJeLR cells expressing RAS G12V mutant at 0.57 uM at 24 hrs by trypan blue staining; assay type: functional, cell-based; method in brief: as §1
[14] = system: HT1299; test: Cytotoxicity against human HT1299 cells at 20 ug/mL after 48 hrs by alamar blue assay; assay type: functional, cell-based
Method in brief: (§2)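 Each cell line exposed for 48 h to a 2-fold, 12-point dilution series beginning at 20 µg/mL. Viability by Alamar blue; LC50 derived from the curves.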

[15] = system: MCF7; test: Cytotoxicity against human MCF7 cells after 48 hrs by alamar blue assay; assay type: functional; settings: MCF7, 48 h, read-out: LC50 (the source's name)
[16] = system: BJeLR; test: Cytotoxicity against human BJeLR cells expressing RAS G12V mutant at 20 ug/mL after 48 hrs by alamar blue assay; assay type: functional, cell-based
[17] = system: BJeH; test: Cytotoxicity against human BJeH cells expressing wild type RAS at 20 ug/mL after 48 hrs by alamar blue assay; assay type: functional, cell-based
[18] = system: BJeH; test: Cytotoxicity against human BJeH cells expressing wild type RAS at 1 uM after 24 hrs by trypan blue staining; assay type: functional, cell-based
[19] = system: BJeLR; test: Cytotoxicity against human BJeLR cells expressing RAS G12V mutant at 1 uM after 24 hrs by trypan blue staining; assay type: functional, cell-based
[20] = system: BJeLR; test: Induction of apoptosis in human BJeLR cells expressing RAS G12V mutant assessed as caspase 3 activation after 28 hrs by Apo-One assay; assay type: functional, cell-based
Method in brief: (§3)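 BJ-TERT and BJ-TERT/LT/ST/RAS(V12) cells given compound as a two-fold, 14-point dilution series for 28 h. Alamar blue then added for viability, and caspase 3/7 activation detected by Apo-ONE in the same wells.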

[21] = system: BJeLR; test: Induction of apoptosis in human BJeLR cells expressing RAS G12V mutant assessed as caspase 7 activation after 28 hrs by Apo-One assay; assay type: functional, cell-based; method in brief: as §3
[22] = system: BJeH; test: Induction of apoptosis in human BJeH cells expressing wild type RAS assessed as caspase 7 activation after 28 hrs by Apo-One assay; assay type: functional, cell-based; method in brief: as §3
[23] = system: BJeH; test: Induction of apoptosis in human BJeH cells expressing wild type RAS assessed as caspase 3 activation after 28 hrs by Apo-One assay; assay type: functional, cell-based; method in brief: as §3
[24] = system: BJeLR; test: Cytotoxicity against human BJeLR cells expressing RAS G12V mutant at 10 uM at 24 hrs by trypan blue staining; assay type: functional, cell-based
[25] = system: BJeLR; test: Cytotoxicity against human BJeLR cells expressing RAS G12V mutant at 10 uM at 12 hrs by trypan blue staining; assay type: functional, cell-based
[26] = system: BJeH; test: Cytotoxicity against human BJeH cells expressing wild type RAS at 10 uM after 24 hrs by trypan blue staining; assay type: functional, cell-based
[27] = system: HT-1080; test: Cytotoxicity against human HT1080 cells at 20 ug/mL after 48 hrs by alamar blue assay; assay type: functional, cell-based; method in brief: as §2
[28] = system: MCF7; test: Cytotoxicity against human MCF7 cells at 20 ug/mL after 48 hrs by alamar blue assay; assay type: functional, cell-based; method in brief: as §2
[29] = system: RKO; test: Cytotoxicity against human RKO cells at 20 ug/mL after 48 hrs by alamar blue assay; assay type: functional, cell-based; method in brief: as §2
[30] = Ratio of MEL24 LC50 to compound LC50 for human BJeLR cells expressing RAS G12V mutant; assay type: functional
[31] = system: U2OS; test: Cytotoxicity against human U2OS cells at 20 ug/mL after 48 hrs by alamar blue assay; assay type: functional, cell-based

## CC(C)(C)OC(=O)N1CCc2c(n(C(=O)OC(C)(C)C)c3ccccc23)C1CC=O (stereo not drawn)
[1]
  CC50: 15.2 µM
[2]
  CC50: 48.3 µM
[3]
  CC50: 7 µM
[4]
  CC50: 23.4 µM
[5]
  inhibition: inactive
[6]
  CC50: 10.3 µM
[7]
  CC50: 11.8 µM
[8]
  inhibition: inactive

## COC(=O)c1ccc(C2c3[nH]c4ccccc4c3CC(C(=O)OC)N2C(=O)CCl)cc1 (stereo not drawn)
[9]
  Activity: Active
[10]
  Activity: Active
[11]
  Activity: inactive
[12]
  Activity: Active
[13]
  Activity: Active

## COC(OC)C1c2[nH]c3ccccc3c2CCN1Cc1ccccc1 (stereo not drawn)
[1]
  CC50: 59.5 µM
[3]
  CC50: 59.5 µM
[14]
  Activity: inactive
[5]
  inhibition: inactive
[6]
  CC50: 59.5 µM
[15]
  CC50: 59.5 µM
[16]
  Activity: inactive
[17]
  Activity: inactive
[8]
  inhibition: inactive

## CCOC(=O)C1c2[nH]c3ccccc3c2CCN1C(=O)OCc1ccccc1 (stereo not drawn)
[2]
  CC50: 52.9 µM
[3]
  CC50: 14.8 µM
[4]
  CC50: 12.9 µM
[5]
  inhibition: inactive
[6]
  CC50: 12.9 µM
[7]
  CC50: 52.9 µM
[8]
  inhibition: inactive

## CC(C=O)C1c2c(c3ccccc3n2C(=O)OC(C)(C)C)CCN1C(=O)OC(C)(C)C (stereo not drawn)
[1]
  CC50: 13.7 µM
[3]
  CC50: 7.7 µM
[4]
  CC50: 46.7 µM
[5]
  inhibition: inactive
[6]
  CC50: 10 µM
[15]
  CC50: 11.4 µM
[7]
  CC50: 46.7 µM
[17]
  Activity: inactive
[8]
  inhibition: inactive

## COC(OC)C1c2[nH]c3ccccc3c2CCN1C(=O)OCc1ccccc1 (stereo not drawn)
[2]
  CC50: 52.6 µM
[3]
  CC50: 22.3 µM
[4]
  CC50: 10.2 µM
[5]
  inhibition: inactive
[6]
  CC50: 10.2 µM
[15]
  CC50: 6.5 µM
[7]
  CC50: 52.6 µM
[8]
  inhibition: inactive

## CN1C(=O)C(Cc2nccc3c4ccccc4n(C)c23)C(=O)N(C)C1=O
[1]
  CC50: 57.1 µM
[3]
  CC50: 15.4 µM
[5]
  inhibition: inactive
[6]
  CC50: 14.2 µM
[15]
  CC50: 57.1 µM
[7]
  CC50: 57.5 µM
[16]
  Activity: inactive
[17]
  Activity: inactive
[8]
  inhibition: inactive

## CCOC(=O)C(C)C1c2c(c3ccccc3n2C(=O)OC(C)(C)C)CCN1C(=O)OC(C)(C)C (stereo not drawn)
[1]
  CC50: 25.2 µM
[3]
  CC50: 9.9 µM
[5]
  inhibition: inactive
[6]
  CC50: 14.1 µM
[15]
  CC50: 9.5 µM
[7]
  CC50: 42.3 µM
[16]
  Activity: inactive
[17]
  Activity: inactive
[8]
  inhibition: inactive

## CN[C@@H]1C[C@H]2O[C@@](C)([C@@H]1OC)n1c3ccccc3c3c4c(c5c6ccccc6n2c5c31)C(=O)NC4
[18]
  Activity: Active
[19]
  Activity: Active

## CCOC(=O)C(C)C1c2[nH]c3ccccc3c2CCN1C(=O)OC(C)(C)C (stereo not drawn)
[1]
  CC50: 53.7 µM
[3]
  CC50: 27.9 µM
[5]
  inhibition: inactive
[6]
  CC50: 53.7 µM
[15]
  CC50: 23.6 µM
[7]
  CC50: 53.7 µM
[16]
  Activity: inactive
[17]
  Activity: inactive
[8]
  inhibition: inactive

## CN1C(=O)C(C2NCCc3c2[nH]c2ccccc32)C(=O)N(C)C1=O (stereo not drawn)
[20]
  Activity: Active
[1]
  CC50: 16.5 µM
[2]
  CC50: 32.2 µM
[3]
  CC50: 30.9 µM
[4]
  CC50: 23.3 µM
[5]
  inhibition: inactive
[6]
  CC50: 29.4 µM
[15]
  CC50: 31.2 µM
[7]
  CC50: 32.8 µM
[21]
  Activity: Active
[22]
  Activity: Active
[23]
  Activity: Active
[8]
  inhibition: inactive

## CCOc1ccccc1-n1c(C(C)N2CCN(C(=O)COc3ccc(Cl)cc3)CC2)nc2ccccc2c1=O (stereo not drawn)
[24]
  Activity: Active
[9]
  Activity: Active
[12]
  Activity: Active
[25]
  Activity: Active
[26]
  Activity: inactive

## CC(CC1C(=O)N(C)C(=O)N(C)C1=O)C1c2c(c3ccccc3n2C(=O)OC(C)(C)C)CCN1C(=O)OC(C)(C)C (stereo not drawn)
[1]
  CC50: 14.6 µM
[3]
  CC50: 11.4 µM
[4]
  CC50: 35.2 µM
[5]
  inhibition: inactive
[6]
  CC50: 12.1 µM
[15]
  CC50: 9.8 µM
[7]
  CC50: 16.9 µM
[17]
  Activity: inactive
[8]
  inhibition: inactive

## CC(CC1C(=O)N(C)C(=O)N(C)C1=O)C1NCCc2c1[nH]c1ccccc21 (stereo not drawn)
[27]
  Activity: inactive
[2]
  CC50: 54.3 µM
[3]
  CC50: 54.3 µM
[4]
  CC50: 54.3 µM
[14]
  Activity: inactive
[5]
  inhibition: inactive
[28]
  Activity: inactive
[8]
  inhibition: inactive

## CCOC(=O)C1NCCc2c1[nH]c1ccccc21 (stereo not drawn)
[1]
  CC50: 81.9 µM
[2]
  CC50: 71.7 µM
[4]
  CC50: 71.7 µM
[14]
  Activity: inactive
[29]
  Activity: inactive
[5]
  inhibition: inactive
[6]
  CC50: 81.9 µM
[28]
  Activity: inactive
[8]
  inhibition: inactive

## CN1C(=O)C(C2NC=Cc3c2[nH]c2ccccc32)C(=O)N(C)C1=O (stereo not drawn)
[30]
  Ratio: 2
[1]
  CC50: 16 µM
[3]
  CC50: 25 µM
[4]
  CC50: 12.9 µM
[31]
  Activity: inactive
[5]
  inhibition: inactive
[15]
  CC50: 61.7 µM
[7]
  CC50: 61.7 µM
[17]
  Activity: inactive
[8]
  inhibition: inactive

## CC(CO)C1c2[nH]c3ccccc3c2CCN1C(=O)OC(C)(C)C (stereo not drawn)
[1]
  CC50: 46 µM
[2]
  CC50: 60.7 µM
[3]
  CC50: 16 µM
[5]
  inhibition: inactive
[6]
  CC50: 17.8 µM
[15]
  CC50: 22.1 µM
[7]
  CC50: 24.8 µM
[16]
  Activity: inactive
[8]
  inhibition: inactive
